Assay results taken from ChEMBL document CHEMBL1126928, “N-(1-arylpropionyl)-4-aryltetrahydropyridines, a new class of high-affinity selective sigma receptor ligands” (J Med Chem, 1993).

Assays:
D(2) dopamine receptor [1] = target: T1, D(2) dopamine receptor (Bos taurus, UniProt P20288); assay: Binding affinity against Dopamine receptor D2 in bovine striatal homogenate using 200 pM [3H]- spiperone and 250 nM unlabeled ketanserin
Method in brief: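 Bovine striatal homogenate, run like the σ assay, with 200 pM [³H]spiperone (21.2 Ci/mmol). Incubation buffer pH 7.40 containing 250 nM ketanserin to block 5-HT2 binding. Measured by filtration and scintillation counting. Results given as IC50.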

D(2) dopamine receptor [2] = target: T1, D(2) dopamine receptor; assay: Inhibition of binding against Dopamine receptor D2 in bovine striatal homogenate using 200 pM [3H]- spiperone and 250 nM unlabeled ketanserin
[3] = target: T2, Serotonin 2 (5-HT2) receptor (Rattus norvegicus) (UniProt P30994+P08909+P14842); assay: Percent inhibition of binding of 1.0 nM [3H]ketanserin to 5-hydroxytryptamine 2 receptor in rat cortical membranes at 10 e -5 M; assay type: cell membranes; conditions: Membrane
T2 sequence (P08909 whole entry, looked up): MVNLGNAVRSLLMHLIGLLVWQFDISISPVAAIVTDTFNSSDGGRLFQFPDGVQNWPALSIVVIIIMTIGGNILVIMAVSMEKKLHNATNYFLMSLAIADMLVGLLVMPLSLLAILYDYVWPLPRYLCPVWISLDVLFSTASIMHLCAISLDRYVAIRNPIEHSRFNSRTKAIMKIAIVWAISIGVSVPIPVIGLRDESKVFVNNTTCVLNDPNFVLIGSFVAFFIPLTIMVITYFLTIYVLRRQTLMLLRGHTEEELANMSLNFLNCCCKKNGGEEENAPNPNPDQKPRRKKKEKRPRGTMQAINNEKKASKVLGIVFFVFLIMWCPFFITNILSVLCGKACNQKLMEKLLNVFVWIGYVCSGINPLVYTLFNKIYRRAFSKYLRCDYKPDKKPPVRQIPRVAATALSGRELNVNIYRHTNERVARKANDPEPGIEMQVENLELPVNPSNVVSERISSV
T2 sequence (P14842 whole entry, looked up): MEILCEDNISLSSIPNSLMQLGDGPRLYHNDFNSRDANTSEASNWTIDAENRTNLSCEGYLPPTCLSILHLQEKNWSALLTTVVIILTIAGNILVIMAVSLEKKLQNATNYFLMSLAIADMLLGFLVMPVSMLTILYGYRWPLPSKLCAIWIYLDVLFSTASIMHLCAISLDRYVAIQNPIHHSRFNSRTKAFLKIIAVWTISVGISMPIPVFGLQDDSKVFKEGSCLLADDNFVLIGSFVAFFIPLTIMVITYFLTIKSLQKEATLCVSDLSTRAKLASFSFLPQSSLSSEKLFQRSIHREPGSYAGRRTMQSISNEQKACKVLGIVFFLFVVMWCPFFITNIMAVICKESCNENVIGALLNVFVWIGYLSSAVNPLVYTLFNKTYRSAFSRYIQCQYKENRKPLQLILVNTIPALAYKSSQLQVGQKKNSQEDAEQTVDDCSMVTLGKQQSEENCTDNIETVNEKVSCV
T2 sequence (P30994 whole entry, looked up): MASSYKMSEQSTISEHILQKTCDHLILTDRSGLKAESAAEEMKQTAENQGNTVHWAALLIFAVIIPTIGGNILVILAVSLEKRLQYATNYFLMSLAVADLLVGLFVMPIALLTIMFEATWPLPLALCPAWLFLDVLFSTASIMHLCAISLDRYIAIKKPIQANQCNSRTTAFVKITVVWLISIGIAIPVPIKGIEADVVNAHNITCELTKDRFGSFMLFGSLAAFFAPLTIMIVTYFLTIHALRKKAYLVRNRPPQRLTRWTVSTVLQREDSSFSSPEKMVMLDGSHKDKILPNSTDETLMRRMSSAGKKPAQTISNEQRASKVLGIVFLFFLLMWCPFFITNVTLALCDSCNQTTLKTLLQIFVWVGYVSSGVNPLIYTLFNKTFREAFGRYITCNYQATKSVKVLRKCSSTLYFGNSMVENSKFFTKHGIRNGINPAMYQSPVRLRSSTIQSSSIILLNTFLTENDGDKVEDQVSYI
Method in brief: (§1)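 1.0 nM [3H]ketanserin bound to rat cortical membranes. Percent inhibition measured at 10^-5 M test compound, with nonspecific binding defined by 10 μM methysergide.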

[4] = target: T3, Serotonin 1 (5-HT1) receptor (Rattus norvegicus) (UniProt P28564+P30940+P19327+P28565); assay: Percent inhibition of binding of 3.0 nM [3H]5-HT to 5-hydroxytryptamine 1 receptor in rat caudate membranes at 10 e -5 M; assay type: cell membranes; conditions: Membrane
Method in brief: (§2)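 Rat caudate membranes incubated with 3.0 nM [3H]-5-HT binoxalate. Percent inhibition recorded at 10^-5 M test compound, with nonspecific binding set with 10 μM unlabeled 5-HT.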

[5] = target: D(1A) dopamine receptor (Rattus norvegicus) (UniProt P18901); assay: Binding affinity for dopamine receptor D1 in rat striatal membranes using 500 pM [3H]- SCH 23390 radioligand; assay type: cell membranes; conditions: Striatum; Membrane
D(1A) dopamine receptor (Rattus norvegicus), sequence (P18901 whole entry): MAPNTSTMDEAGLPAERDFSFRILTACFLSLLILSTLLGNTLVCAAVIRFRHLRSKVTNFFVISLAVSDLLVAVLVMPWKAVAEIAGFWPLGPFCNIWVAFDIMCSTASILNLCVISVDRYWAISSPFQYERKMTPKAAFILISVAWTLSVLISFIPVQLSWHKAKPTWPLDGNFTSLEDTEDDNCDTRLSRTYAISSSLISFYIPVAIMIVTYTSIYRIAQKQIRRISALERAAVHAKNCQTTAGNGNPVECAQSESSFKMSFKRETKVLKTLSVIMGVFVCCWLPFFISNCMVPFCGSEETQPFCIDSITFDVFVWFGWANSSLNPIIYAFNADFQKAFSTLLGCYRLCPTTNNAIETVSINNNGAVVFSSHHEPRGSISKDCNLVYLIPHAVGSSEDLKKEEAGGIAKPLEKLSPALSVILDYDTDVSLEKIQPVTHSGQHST
Method in brief: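 Test compound at 10^-5 M, reported as percent inhibition of 500 pM [3H]SCH 23390 binding to rat striatal membranes. Nonspecific binding defined with 100 nM unlabeled SCH 23390.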

Rattus norvegicus = species on record: Rattus norvegicus; assay: Binding affinity against Phencyclidine receptor (1 uM) using 2 nM [3H]- TCP radioligand
Method in brief: (§3)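 Test compound at 10^-5 M, reported as percent inhibition of 2 nM [3H]TCP binding. Binding defined with 1 μM PCP.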

[6] = target: T3, Serotonin 1 (5-HT1) receptor (Rattus norvegicus); assay: Percent inhibition of binding of 3.0 nM [3H]5-HT to 5-hydroxytryptamine 1 receptor in rat caudate membranes at 10 e -5 M.; assay type: cell membranes; conditions: Membrane; method in brief: as §2
[7] = target: Glutamate receptor ionotropic, NMDA 2C (Rattus norvegicus) (UniProt Q00961); assay: Binding affinity for Phencyclidine receptor (1 uM) using 2 nM [3H]- TCP radioligand.; method in brief: as §3
Glutamate receptor ionotropic, NMDA 2C (Rattus norvegicus), sequence (Q00961 20-1237 limits assumed): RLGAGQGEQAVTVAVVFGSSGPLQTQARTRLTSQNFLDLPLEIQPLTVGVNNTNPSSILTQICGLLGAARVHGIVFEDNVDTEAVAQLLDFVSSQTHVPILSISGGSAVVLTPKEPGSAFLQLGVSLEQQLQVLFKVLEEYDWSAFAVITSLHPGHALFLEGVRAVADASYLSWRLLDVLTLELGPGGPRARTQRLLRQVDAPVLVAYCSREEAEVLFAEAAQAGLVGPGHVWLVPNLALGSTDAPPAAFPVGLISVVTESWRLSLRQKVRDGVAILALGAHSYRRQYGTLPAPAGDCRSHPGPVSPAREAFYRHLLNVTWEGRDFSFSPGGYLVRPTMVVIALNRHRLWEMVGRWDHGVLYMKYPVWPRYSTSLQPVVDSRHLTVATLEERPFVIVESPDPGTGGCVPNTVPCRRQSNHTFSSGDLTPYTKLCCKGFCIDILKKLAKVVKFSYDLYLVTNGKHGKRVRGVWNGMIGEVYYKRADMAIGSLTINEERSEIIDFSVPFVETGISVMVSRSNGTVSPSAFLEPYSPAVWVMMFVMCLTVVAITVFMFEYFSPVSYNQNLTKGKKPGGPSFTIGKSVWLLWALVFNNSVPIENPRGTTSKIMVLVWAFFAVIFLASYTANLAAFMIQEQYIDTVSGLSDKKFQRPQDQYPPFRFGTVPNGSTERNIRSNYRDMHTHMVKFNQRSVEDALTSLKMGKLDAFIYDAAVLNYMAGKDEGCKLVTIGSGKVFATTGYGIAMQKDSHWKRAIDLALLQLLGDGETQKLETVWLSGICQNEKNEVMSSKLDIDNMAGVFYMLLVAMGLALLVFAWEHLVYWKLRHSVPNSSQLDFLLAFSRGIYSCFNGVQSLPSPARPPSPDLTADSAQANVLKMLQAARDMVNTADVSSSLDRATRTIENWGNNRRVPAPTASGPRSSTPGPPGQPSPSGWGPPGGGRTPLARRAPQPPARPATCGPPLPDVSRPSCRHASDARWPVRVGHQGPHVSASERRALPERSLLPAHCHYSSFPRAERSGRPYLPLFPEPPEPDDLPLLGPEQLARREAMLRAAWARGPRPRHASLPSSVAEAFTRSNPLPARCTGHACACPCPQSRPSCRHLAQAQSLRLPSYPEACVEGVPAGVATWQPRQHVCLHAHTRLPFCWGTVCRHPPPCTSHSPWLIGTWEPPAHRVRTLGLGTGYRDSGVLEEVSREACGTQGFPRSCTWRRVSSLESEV

[8] = target: T2, Serotonin 2 (5-HT2) receptor (Rattus norvegicus); assay: Percent inhibition of binding of 1.0 nM [3H]-ketanserin to 5-hydroxytryptamine 2 receptor in rat cortical membranes at 10 e-5 M.; assay type: cell membranes; conditions: Membrane; method in brief: as §1
[9] = target: Glutamate receptor ionotropic, NMDA 2C (Rattus norvegicus) (UniProt Q00961); assay: Binding affinity for Phencyclidine receptor (1 uM) using 2 nM [3H]- TCP radioligand; method in brief: as §3

T1 sequence (P20288 whole entry): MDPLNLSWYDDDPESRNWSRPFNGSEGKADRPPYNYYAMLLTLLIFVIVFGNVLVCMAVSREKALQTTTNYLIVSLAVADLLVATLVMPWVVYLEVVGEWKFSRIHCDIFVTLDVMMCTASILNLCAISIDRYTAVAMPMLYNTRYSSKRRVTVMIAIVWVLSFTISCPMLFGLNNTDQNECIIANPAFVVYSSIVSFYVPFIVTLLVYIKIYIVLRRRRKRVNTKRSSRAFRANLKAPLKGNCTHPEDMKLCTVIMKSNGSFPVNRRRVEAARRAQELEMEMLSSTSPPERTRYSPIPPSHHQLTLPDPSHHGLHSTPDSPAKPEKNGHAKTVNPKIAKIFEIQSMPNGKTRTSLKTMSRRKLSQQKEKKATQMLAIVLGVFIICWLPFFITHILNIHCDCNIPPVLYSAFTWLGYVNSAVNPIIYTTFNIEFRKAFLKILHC

Row | Compound | IC50 (D(2) dopamine receptor [1]) [µM] | further results
1 | O=C(CCN1CC=C(c2ccccc2)CC1)c1ccccc1 | > 5 | 
2 | O=C(CCN1CC=C(c2ccc(Cl)cc2)CC1)c1ccc(F)c(F)c1 | > 5 | 
3 | O=C(CCN1CC=C(c2ccc(F)cc2)CC1)c1ccc(Br)cc1 | > 13 | 
4 | O=C(CCN1CC=C(c2ccc(Cl)cc2)CC1)c1ccccc1F | > 5 | 
5 | CCN(CC)CCC(=O)c1ccccc1 | > 5 | 
6 | N#Cc1ccc(C(=O)CC2CCN(CC3CC3)CC2)cc1 |  | IC50 (D(2) dopamine receptor [2]): > 1 µM
7 | O=C(CCN1CC=C(c2ccc(F)cc2)CC1)c1ccccc1 | > 5 | inhibition [3]: 94.8%; inhibition [4]: 64.5%; inhibition [5]: 23.9%; inhibition (Rattus norvegicus): 0%
8 | COc1ccc(C(=O)CCN2CC=C(c3ccc(Cl)cc3)CC2)cc1OC | > 5 | 
9 | CN(C)CCC(=O)c1ccccc1 | > 5 | 
10 | O=C(CCN1CCC(c2ccccc2)CC1)c1ccccc1 | > 5 | 
11 | Clc1ccc(C2=CCNCC2)cc1 | > 5 | 
12 | O=C(CCN1CC=C(c2ccc(Cl)cc2)CC1)c1ccc2c(c1)OCO2 | > 5 | 
13 | c1ccc(CCCCN2CCC(c3ccccc3)CC2)cc1 | 0.335 | 
14 | O=C(CCN1CC=C(c2ccc(F)cc2)CC1)c1ccc(F)cc1 | > 10 | 
15 | O=C(CCN1CC=C(c2ccc(F)cc2)CC1)c1ccc(Cl)cc1 | > 15 | 
16 | O=C(CCN1CC=C(c2ccc(Cl)cc2)CC1)c1ccc(Br)cc1 | > 5 | 
17 | O=C(CCN1CC=C(c2ccc(Cl)cc2)CC1)c1ccc(Cl)c(Cl)c1 | > 5 | 
18 | C1=C(c2ccccc2)CCNC1 | > 5 | 
19 | O=C(CCN1CC=C(c2ccc(Cl)cc2)CC1)c1ccc(F)cc1 | > 5 | 
20 | O=C(CCN1CC=C(c2ccc(Cl)cc2)CC1)c1ccccc1 | > 5 | Binding affinity [5]: 19; inhibition [6]: 72.4%; Binding affinity [7]: 0; inhibition [8]: 96.9%
21 | CCCN(CCC)CCC(=O)c1ccccc1 | > 5 | 
22 | O=C(CCN1CC=C(c2ccc(Cl)cc2)CC1)c1ccc(Cl)cc1 | > 5 | inhibition [3]: 84%; inhibition [4]: 49.5%; Binding affinity [5]: 31.6; Binding affinity [9]: 5.8
